Assay results from ChEMBL document CHEMBL3286116, “Synthesis, biological evaluation and structure-activity correlation study of a series of imidazol-based compounds as Candida albicans inhibitors” (Eur J Med Chem, 2014).
Converted amounts (≈) assume the structure as drawn.

How the values were obtained:
Format in all cases: functional
Candida albicans [1] = experiment: Antifungal activity against Candida albicans ATCC 90028 after 48 hrs by CLSI broth microdilution method; settings: ATCC 90028, 48 h
In short: (§1)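 Yeast CLSI broth microdilution (M27-A3). Compounds dissolved in DMSO at 100× the top test concentration, then diluted as serial two-fold dilutions in RPMI 1640 to final 0.125–64. Inoculum was 1.0–1.5 × 10^3 cells mL−1, incubated at 35 °C and read for growth at 48 h. MIC is the lowest concentration giving ≥50% growth inhibition versus growth control. Reported as the median of five replicates and as the geometric mean.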

Candida albicans [2] = experiment: Antifungal activity against Candida albicans ATCC 20891 after 48 hrs by CLSI broth microdilution method; settings: ATCC 20891, 48 h; in short: as §1
Candida albicans [3] = experiment: Antifungal activity against Candida albicans PMC 1011 after 48 hrs by CLSI broth microdilution method; settings: PMC 1011, 48 h; in short: as §1
Pichia kudriavzevii [4] = experiment: Antifungal activity against Candida krusei DSM 6128 after 48 hrs by CLSI broth microdilution method; settings: DSM 6128, 48 h; in short: as §1
Pichia kudriavzevii [5] = experiment: Antifungal activity against Candida krusei PMC 0613 after 48 hrs by CLSI broth microdilution method; settings: PMC 0613, 48 h; in short: as §1
Candida tropicalis [6] = experiment: Antifungal activity against Candida tropicalis PMC 0910 after 48 hrs by CLSI broth microdilution method; settings: PMC 0910, 48 h; in short: as §1
Candida tropicalis [7] = experiment: Antifungal activity against Candida tropicalis DSM 11953 after 48 hrs by CLSI broth microdilution method; settings: DSM 11953, 48 h; in short: as §1
Candida parapsilosis [8] = experiment: Antifungal activity against Candida parapsilosis DSM 11224 after 48 hrs by CLSI broth microdilution method; settings: Lodderomyces parapsilosis, DSM 11224, 48 h; in short: as §1
Candida parapsilosis [9] = experiment: Antifungal activity against Candida parapsilosis ATCC 22019 after 48 hrs by CLSI broth microdilution method; settings: Lodderomyces parapsilosis, ATCC 22019, 48 h; in short: as §1
Nakaseomyces glabratus [10] = experiment: Antifungal activity against Candida glabrata PMC 0805 after 48 hrs by CLSI broth microdilution method; settings: PMC 0805, 48 h; in short: as §1
Nakaseomyces glabratus [11] = experiment: Antifungal activity against Candida glabrata PMC 0807 after 48 hrs by CLSI broth microdilution method; settings: PMC 0807, 48 h; in short: as §1
Cryptococcus neoformans [12] = experiment: Antifungal activity against Cryptococcus neoformans PMC 2123 after 72 hrs by CLSI broth microdilution method; settings: PMC 2123, 72 h
In short: (§2)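 Cryptococcus neoformans tested by CLSI broth microdilution in RPMI 1640, with serial two-fold dilutions from DMSO stocks at 100× the top concentration, final 0.125–64. Inoculum was 1.0–1.5 × 10^3 cells mL−1 at 35 °C, with growth read at 72 h. MIC is the lowest concentration with ≥50% growth inhibition versus control. Median of five replicates, plus geometric mean.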

Cryptococcus neoformans [13] = experiment: Antifungal activity against Cryptococcus neoformans PMC 2136 after 72 hrs by CLSI broth microdilution method; settings: PMC 2136, 72 h; in short: as §2
Cryptococcus neoformans [14] = experiment: Antifungal activity against Cryptococcus neoformans PMC 2115 after 72 hrs by CLSI broth microdilution method; settings: PMC 2115, 72 h; in short: as §2
Cryptococcus neoformans [15] = experiment: Antifungal activity against Cryptococcus neoformans PMC 2103 after 72 hrs by CLSI broth microdilution method; settings: PMC 2103, 72 h; in short: as §2
Cryptococcus neoformans [16] = experiment: Antifungal activity against Cryptococcus neoformans PMC 2107 after 72 hrs by CLSI broth microdilution method; settings: PMC 2107, 72 h; in short: as §2
Cryptococcus neoformans [17] = experiment: Antifungal activity against Cryptococcus neoformans PMC 2102 after 72 hrs by CLSI broth microdilution method; settings: PMC 2102, 72 h; in short: as §2
Cryptococcus neoformans [18] = experiment: Antifungal activity against Cryptococcus neoformans DSM 11959 after 72 hrs by CLSI broth microdilution method; settings: DSM 11959, 72 h; in short: as §2
Cryptococcus neoformans [19] = experiment: Antifungal activity against Cryptococcus neoformans PMC 2111 after 72 hrs by CLSI broth microdilution method; settings: PMC 2111, 72 h; in short: as §2
[20] = tested on: Trichophyton mentagrophytes; experiment: Antifungal activity against Trichophyton mentagrophytes DSM 4870 after 72 hrs by CLSI broth microdilution method; settings: DSM 4870, 72 h
In short: (§3)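 Dermatophytes tested by CLSI broth microdilution for filamentous fungi (M38-A2). Serial two-fold dilutions of DMSO-dissolved compound in RPMI 1640, final 0.125–64. Inoculum was 0.4–5 × 10^4 CFU mL−1, incubated at 35 °C and read at 72 h. MIC80 is the lowest concentration giving ≥80% growth inhibition versus growth control. Median of five replicates, plus geometric mean.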

[21] = tested on: Trichophyton mentagrophytes; experiment: Antifungal activity against Trichophyton mentagrophytes PMC 6515 after 72 hrs by CLSI broth microdilution method; settings: PMC 6515, 72 h; in short: as §3
[22] = tested on: Trichophyton mentagrophytes; experiment: Antifungal activity against Trichophyton mentagrophytes PMC 6531 after 72 hrs by CLSI broth microdilution method; settings: PMC 6531, 72 h; in short: as §3
[23] = tested on: Trichophyton mentagrophytes; experiment: Antifungal activity against Trichophyton mentagrophytes PMC 6509 after 72 hrs by CLSI broth microdilution method; settings: PMC 6509, 72 h; in short: as §3
[24] = tested on: Trichophyton mentagrophytes; experiment: Antifungal activity against Trichophyton mentagrophytes PMC 6503 after 72 hrs by CLSI broth microdilution method; settings: PMC 6503, 72 h; in short: as §3
[25] = tested on: Trichophyton mentagrophytes; experiment: Antifungal activity against Trichophyton mentagrophytes PMC 6552 after 72 hrs by CLSI broth microdilution method; settings: PMC 6552, 72 h; in short: as §3
Nannizzia gypsea [26] = experiment: Antifungal activity against Microsporum gypseum PMC 7303 after 72 hrs by CLSI broth microdilution method; settings: PMC 7303, 72 h; in short: as §3
Nannizzia gypsea [27] = experiment: Antifungal activity against Microsporum gypseum PMC 7331 after 72 hrs by CLSI broth microdilution method; settings: PMC 7331, 72 h; in short: as §3
Nannizzia gypsea [28] = experiment: Antifungal activity against Microsporum gypseum DSM 3824 after 72 hrs by CLSI broth microdilution method; settings: DSM 3824, 72 h; in short: as §3
Candida albicans [29] = experiment: Antifungal activity against Candida albicans ATCC 24433 after 48 hrs by CLSI broth microdilution method; settings: ATCC 24433, 48 h; in short: as §1
Candida albicans [30] = experiment: Antifungal activity against Candida albicans ATCC 3153 after 48 hrs by CLSI broth microdilution method; settings: ATCC 3153, 48 h; in short: as §1
Candida albicans [31] = experiment: Antifungal activity against Candida albicans ATCC 10231 after 48 hrs by CLSI broth microdilution method; settings: ATCC 10231, 48 h; in short: as §1
Candida albicans [32] = experiment: Antifungal activity against Candida albicans ATCC 76615 after 48 hrs by CLSI broth microdilution method; settings: ATCC 76615, 48 h; in short: as §1
Candida albicans [33] = experiment: Antifungal activity against Candida albicans ATCC 10261 after 48 hrs by CLSI broth microdilution method; settings: ATCC 10261, 48 h; in short: as §1

| MIC50 (Candida albicans [1]) [µg/mL] | MIC50 (Candida albicans [2]) [µg/mL] | MIC50 (Candida albicans [3]) [µg/mL] | MIC50 (Pichia kudriavzevii [4]) [µg/mL] | MIC50 (Pichia kudriavzevii [5]) [µg/mL] | MIC50 (Candida tropicalis [6]) [µg/mL] | MIC50 (Candida tropicalis [7]) [µg/mL] | MIC50 (Candida parapsilosis [8]) [µg/mL] | MIC50 (Candida parapsilosis [9]) [µg/mL] | MIC50 (Nakaseomyces glabratus [10]) [µg/mL] | MIC50 (Nakaseomyces glabratus [11]) [µg/mL] | MIC50 (Cryptococcus neoformans [12]) [µg/mL] | MIC50 (Cryptococcus neoformans [13]) [µg/mL] | MIC50 (Cryptococcus neoformans [14]) [µg/mL] | MIC50 (Cryptococcus neoformans [15]) [µg/mL] | MIC50 (Cryptococcus neoformans [16]) [µg/mL] | MIC50 (Cryptococcus neoformans [17]) [µg/mL] | MIC50 (Cryptococcus neoformans [18]) [µg/mL] | MIC50 (Cryptococcus neoformans [19]) [µg/mL] | MIC80 [20] [µg/mL] | SMILES | other results |
| --- | --- | --- | --- | --- | --- | --- | --- | --- | --- | --- | --- | --- | --- | --- | --- | --- | --- | --- | --- | --- | --- |
| 128 (≈ 254 µM) | 128 (≈ 254 µM) | 128 (≈ 254 µM) | 128 (≈ 254 µM) | 128 (≈ 254 µM) | 128 (≈ 254 µM) | 128 (≈ 254 µM) | 128 (≈ 254 µM) | 128 (≈ 254 µM) | 128 (≈ 254 µM) | 128 (≈ 254 µM) | 64 (≈ 127 µM) | 16 (≈ 31.8 µM) | 64 (≈ 127 µM) | 1 (≈ 1.99 µM) | 16 (≈ 31.8 µM) | 32 (≈ 63.6 µM) | 16 (≈ 31.8 µM) | 16 (≈ 31.8 µM) | 128 (≈ 254 µM) | O=C(Nc1ccc(N2CCN(C(=O)c3ccco3)CC2)cc1)OC(Cn1ccnc1)c1ccc(F)cc1 (centres undefined) | MIC80 [21]: 128 µg/mL (≈ 254 µM); MIC80 [22]: 128 µg/mL (≈ 254 µM); MIC80 [23]: 128 µg/mL (≈ 254 µM); MIC80 [24]: 128 µg/mL (≈ 254 µM); MIC80 [25]: 128 µg/mL (≈ 254 µM); MIC80 (Nannizzia gypsea [26]): 64 µg/mL (≈ 127 µM); MIC80 (Nannizzia gypsea [27]): 128 µg/mL (≈ 254 µM); MIC80 (Nannizzia gypsea [28]): 128 µg/mL (≈ 254 µM); MIC50 (Candida albicans [29]): 128 µg/mL (≈ 254 µM); MIC50 (Candida albicans [30]): 128 µg/mL (≈ 254 µM); MIC50 (Candida albicans [31]): 128 µg/mL (≈ 254 µM); MIC50 (Candida albicans [32]): 128 µg/mL (≈ 254 µM); MIC50 (Candida albicans [33]): 32 µg/mL (≈ 63.6 µM) |
| 128 (≈ 255 µM) | 128 (≈ 255 µM) | 128 (≈ 255 µM) | 128 (≈ 255 µM) | 128 (≈ 255 µM) | 128 (≈ 255 µM) | 128 (≈ 255 µM) | 128 (≈ 255 µM) | 128 (≈ 255 µM) | 128 (≈ 255 µM) | 128 (≈ 255 µM) | 32 (≈ 63.8 µM) | 16 (≈ 31.9 µM) | 32 (≈ 63.8 µM) | 16 (≈ 31.9 µM) | 8 (≈ 15.9 µM) | 16 (≈ 31.9 µM) | 16 (≈ 31.9 µM) | 16 (≈ 31.9 µM) | 128 (≈ 255 µM) | CCS(=O)(=O)N1CCN(c2ccc(NC(=O)OC(Cn3ccnc3)c3ccc(F)cc3)cc2)CC1 (centres undefined) | MIC80 [21]: 128 µg/mL (≈ 255 µM); MIC80 [22]: 128 µg/mL (≈ 255 µM); MIC80 [23]: 128 µg/mL (≈ 255 µM); MIC80 [24]: 128 µg/mL (≈ 255 µM); MIC80 [25]: 128 µg/mL (≈ 255 µM); MIC80 (Nannizzia gypsea [26]): 128 µg/mL (≈ 255 µM); MIC80 (Nannizzia gypsea [27]): 128 µg/mL (≈ 255 µM); MIC80 (Nannizzia gypsea [28]): 128 µg/mL (≈ 255 µM); MIC50 (Candida albicans [29]): 128 µg/mL (≈ 255 µM); MIC50 (Candida albicans [30]): 128 µg/mL (≈ 255 µM); MIC50 (Candida albicans [31]): 128 µg/mL (≈ 255 µM); MIC50 (Candida albicans [32]): 128 µg/mL (≈ 255 µM); MIC50 (Candida albicans [33]): 128 µg/mL (≈ 255 µM) |
| 32 (≈ 61.5 µM) | 32 (≈ 61.5 µM) | 32 (≈ 61.5 µM) | 2 (≈ 3.85 µM) | 1 (≈ 1.92 µM) | 32 (≈ 61.5 µM) | 16 (≈ 30.8 µM) | 2 (≈ 3.85 µM) | 4 (≈ 7.69 µM) | 2 (≈ 3.85 µM) | 4 (≈ 7.69 µM) | 2 (≈ 3.85 µM) | 2 (≈ 3.85 µM) | 2 (≈ 3.85 µM) | 1 (≈ 1.92 µM) | 1 (≈ 1.92 µM) | 2 (≈ 3.85 µM) | 1 (≈ 1.92 µM) | 1 (≈ 1.92 µM) | 128 (≈ 246 µM) | O=C(Nc1ccc(N2CCN(c3ccc(Cl)cc3)CC2)cc1)O[C@H](Cn1ccnc1)c1ccc(F)cc1 | MIC80 [21]: 128 µg/mL (≈ 246 µM); MIC80 [22]: 128 µg/mL (≈ 246 µM); MIC80 [23]: 128 µg/mL (≈ 246 µM); MIC80 [24]: 128 µg/mL (≈ 246 µM); MIC80 [25]: 128 µg/mL (≈ 246 µM); MIC80 (Nannizzia gypsea [26]): 64 µg/mL (≈ 123 µM); MIC80 (Nannizzia gypsea [27]): 128 µg/mL (≈ 246 µM); MIC80 (Nannizzia gypsea [28]): 128 µg/mL (≈ 246 µM); MIC50 (Candida albicans [29]): 64 µg/mL (≈ 123 µM); MIC50 (Candida albicans [30]): 64 µg/mL (≈ 123 µM); MIC50 (Candida albicans [31]): 32 µg/mL (≈ 61.5 µM); MIC50 (Candida albicans [32]): 32 µg/mL (≈ 61.5 µM); MIC50 (Candida albicans [33]): 64 µg/mL (≈ 123 µM) |
